Screening results (PubChem BioAssay)
Only a selection was taken, and hits are over-represented in it overall.
Ecoli WT expand: blocks growth of wild type E. coli BW25113. hit rate 0.15% among 98,000. OD600 absorbance. AID 710. growth inhibition, % at 100 µM;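 active means growth inhibition above about 50% at one test dose, limit read from the data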;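 further: growth measured after 20 h incubation at 37 °C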
Mac1 fbg inh: inhibitors of human CD11b/CD18 binding to fibrinogen. hit rate 0.54% among 93,000. P05107+P11215. K562 CD11b/CD18 adhesion to fibrinogen, ATPlite luminescence; Mn2+ added to activate the integrin. inhibition, % at 10 µM;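 active means primary inhibition of 50% or more at 10 µM, then 40% or more on retest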
tolC growth inh: E. coli tolC mutant growth inhibition; growth inhibition, % at 10 µM (by protocol); hit rate 2.2% among 65,000; E. coli BW25113 tolC mutant growth, OD615; AID 573;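 active means growth inhibition at or above a cutoff equal to the mean over every tested compound plus 3 SD, cut at about 60% in these data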;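 further: growth measured after 20 h incubation at 37 °C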
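Test system: E. coli BW25113 ΔtolC::kan bacteria | Medium: Kanamycin-containing LB broth (50 µg/mL) | Dosing: One dose of 10 µM final | Times: 20 h incubation with compound, 37 °C | Detection: Optical density read at 615 nm | Read-out basis: Percent growth inhibition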
Phagocytosis inh: inhibitors of macrophage phagocytosis; hit rate 0.07% among 110,000; J774A.1 macrophage IgG-bead phagocytosis, imaging; AID 1029; inhibition, % at 5 µM;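 active means inhibition above the mean of the plate negative controls plus 5 SD, cut at about 13% in these data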;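 further: phagocytic index as fraction of beads internalized from green versus red external bead signal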
CD11b adhes enh: enhancers of human CD11b/CD18 binding to fibrinogen; P05107+P11215; K562 CD11b/CD18 adhesion to fibrinogen, ATPlite luminescence; hit rate 0.07% among 93,000; activation, % at 10 µM;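 active means 10 µM primary screen giving 50% or more activity, confirmed by 40% or more on retest at that dose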
Of the large screens only hits and unclear results are named; the others gave an inactive call; [ ] = remark or other dose.

O=C(OC1CCc2ccccc2C1=O)c1ccccc1O (centres undefined)	tolC growth inh 68
CC(C)NC(=O)c1ccc(-n2nc(C(F)(F)F)c3c2CCCC3)cc1	none (no result: Ecoli WT expand, tolC growth inh)
O=C1c2[nH]nc(-c3ccccc3O)c2C(c2ccccc2)N1Cc1ccco1 (centres undefined)	tolC growth inh 98
COCCCNC(=S)N(Cc1cccnc1)Cc1ccc(OC)c(OC)c1	none (no result: Ecoli WT expand, Mac1 fbg inh, tolC growth inh, CD11b adhes enh)
Cc1cc(Br)ccc1NC(=S)Nc1cccc([N+](=O)[O-])c1	Mac1 fbg inh 99 (no result: Ecoli WT expand, tolC growth inh)
COc1ccccc1-c1cc(C(=O)NC(C)C)no1	none (no result: Mac1 fbg inh, Phagocytosis inh, CD11b adhes enh)
c1coc(CN(Cc2cccs2)Cc2nnnn2C2CCCCC2)c1	tolC growth inh 95 (no result: Mac1 fbg inh, Phagocytosis inh, CD11b adhes enh)
CC(C)n1c(C(=O)OCC(=O)NCc2ccc3c(c2)OCO3)cc2occc21	tolC growth inh 64
Clc1ccc(OCc2nc(-c3ccccn3)n[nH]2)cc1	tolC growth inh 85.1
c1csc(Cn2c(-c3cccs3)nc3ccccc32)c1	none
CCCc1cc(=O)oc2cc(C)cc(O)c12	none (no result: tolC growth inh)
CCCN(CCC)c1nc(NC2CCN(C(=O)OCC)CC2)nc(OC)n1	tolC growth inh 81
Brc1ccccc1Cn1c(-c2cncs2)nc2ccccc21	tolC growth inh 62.4
Cn1c(=O)n(CCCOc2ccc(Cl)cc2)c2ccccc21	tolC growth inh 62
CCOC(=O)c1c(NC(=O)CN(CC)CC)sc2c1CCC2	tolC growth inh 100
COc1ccc(-c2csc(NCc3ccco3)n2)cc1C	tolC growth inh 65
CCN1C(=O)/C(=C/C=C2/Sc3ccc4ccccc4c3N2CCO)SC1=S	Phagocytosis inh 123[fluoresces] (no result: Ecoli WT expand, Mac1 fbg inh, tolC growth inh, CD11b adhes enh)
COC(=O)c1ccc(O)c(Sc2cc(C(=O)OC)ccc2O)c1	Mac1 fbg inh 97.8, tolC growth inh 87.2
CC1(C)CC2CC(C)(CN2C(=O)c2cccs2)C1 (centres undefined)	none
Cc1ccc(Cn2ccc(NC(=O)c3cc(-c4ccc(Cl)cc4)on3)n2)cc1	none
O=S1(=O)C[C@H]2NC(=S)N(c3ccccc3)[C@H]2C1	none (no result: Ecoli WT expand, tolC growth inh)
O=C1c2[nH]nc(-c3ccccc3O)c2C(c2ccccc2F)N1Cc1ccco1 (centres undefined)	tolC growth inh 100
COc1ccc(Br)cc1/C(C)=N/NC1=NCCN1	Mac1 fbg inh 74 (no result: tolC growth inh)
O=c1c2ccc(Cl)cc2nc(-c2cccc(C(F)(F)F)c2)n1O	Mac1 fbg inh 69.1 (no result: tolC growth inh)
Cc1cccc(C(=O)NNC(=O)CN2C(=O)c3ccccc3C2=O)c1	none (no result: Ecoli WT expand, tolC growth inh)
COc1ccc(S(=O)(=O)N=C2C=C(C)C(=O)C(C)=C2)cc1	Mac1 fbg inh 88.7 (no result: tolC growth inh)
O=S(=O)(c1ccccc1)c1ccc(NCc2ccco2)cc1	none
CCOC(=O)N1CCC(NC(=O)C2CCN(S(=O)(=O)c3cccs3)CC2)CC1	Phagocytosis inh 44
CSCSC1=C(C#N)C(c2ccccc2Cl)C(C(C)=O)=C(C)N1 (centres undefined)	tolC growth inh 63
COc1ccc(-c2cc(C(=O)N3CC4(C)CC3CC(C)(C)C4)no2)cc1OC (centres undefined)	tolC growth inh 71
CCCCCc1cc(O)c2c(C)cc(=O)oc2c1	tolC growth inh 86.1
c1ccc(C2CC(c3ccccc3)n3c(nc4ccccc43)N2)cc1 (centres undefined)	none (no result: Ecoli WT expand, tolC growth inh)
CCCCOc1ccc(C(=O)NNC(=S)NC(=O)CC)cc1	none (no result: Ecoli WT expand, Mac1 fbg inh, tolC growth inh, CD11b adhes enh)
O=C(CCN1C(=O)C2C3CC(C(Br)C3Br)C2C1=O)OCC(=O)c1ccccc1 (centres undefined)	none (no result: Ecoli WT expand, tolC growth inh)
O=S(=O)(Nc1nc2ccccc2nc1NCc1ccco1)c1ccccc1	tolC growth inh 71
CCCCCc1c(C)nc(Nc2ccccc2)[nH]c1=O	tolC growth inh 75
CC1Oc2ccccc2N(Cc2ccccc2Cl)C1=O (centres undefined)	tolC growth inh 61 (no result: Mac1 fbg inh, Phagocytosis inh, CD11b adhes enh)
CC1CC(N(C(=O)c2ccco2)c2ccccc2)c2ccccc2N1 (centres undefined)	tolC growth inh 67.9
Cc1cn2c(nc(=O)c3cccnc32)s1	none (no result: Ecoli WT expand, Mac1 fbg inh, tolC growth inh, CD11b adhes enh)
CN1CCN(c2oc(-c3ccco3)nc2S(=O)(=O)c2ccccc2)CC1	none
CC(=O)c1c(N2CCN(Cc3ccccc3)CC2)nc(=S)n(Cc2ccccc2)c1C	none (no result: Ecoli WT expand, Mac1 fbg inh, tolC growth inh, CD11b adhes enh)
CCOC(=O)c1ccc(N2Cc3ccccc3C2=N)cc1	none (no result: tolC growth inh)
CC(C)CC(=O)Nc1ccc(-c2cn3ccsc3n2)cc1	none
Cn1c(=O)n(CCCOc2ccc(Br)cc2)c2ccccc21	tolC growth inh 100
N#CC(c1ccc(F)cc1)c1ccc(C(=O)c2ccccc2)cc1 (centres undefined)	none (no result: tolC growth inh)
N=c1n(CCN2CCCCC2)c2ccccc2n1CC(O)c1ccc(Cl)c(Cl)c1 (centres undefined)	Ecoli WT expand 98.0 (no result: tolC growth inh)
O=C(Nc1ncc(S(=O)(=O)c2ccc([N+](=O)[O-])cc2)s1)c1cccc2ccccc12	none (no result: Ecoli WT expand, Mac1 fbg inh, tolC growth inh, CD11b adhes enh)
